Measurements taken from ChEMBL document CHEMBL1138987, “Development of cyclic gamma-MSH analogues with selective hMC3R agonist and hMC3R/hMC5R antagonist activities” (J Med Chem, 2006).

Columns and labels:
[1] = molecular target: T1, Melanocyte-stimulating hormone receptor (Homo sapiens, UniProt Q01726); assay: Inhibitory activity against hMC1R transfected in HEK293 cells; assay type: cell-based
Summary of the method: (§1)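 Competition binding on whole HEK293 cells stably expressing the human receptor, seeded 48 h prior. Binding buffer was MEM, 25 mM HEPES pH 7.4, 0.2% BSA, 1,10-phenanthroline, leupeptin and bacitracin. Cells washed and lysed, then gamma counted. IC50 from nonlinear least-squares fit; mean of two experiments in triplicate.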
Target sequence in this assay (Q01726 whole entry): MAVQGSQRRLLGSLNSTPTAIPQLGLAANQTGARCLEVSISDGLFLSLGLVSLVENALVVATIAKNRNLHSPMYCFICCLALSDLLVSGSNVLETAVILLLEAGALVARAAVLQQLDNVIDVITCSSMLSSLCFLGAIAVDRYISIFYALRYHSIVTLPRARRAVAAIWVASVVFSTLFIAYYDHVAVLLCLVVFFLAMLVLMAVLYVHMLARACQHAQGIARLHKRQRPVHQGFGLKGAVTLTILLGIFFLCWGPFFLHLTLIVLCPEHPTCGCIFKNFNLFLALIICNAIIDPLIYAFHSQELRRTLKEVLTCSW

[2] = molecular target: T2, Melanocortin receptor 3 (Homo sapiens, UniProt P41968); assay: Inhibitory activity against hMC3R transfected in HEK293 cells; assay type: cell-based; summary of the method: as §1
T2 sequence (P41968 whole entry): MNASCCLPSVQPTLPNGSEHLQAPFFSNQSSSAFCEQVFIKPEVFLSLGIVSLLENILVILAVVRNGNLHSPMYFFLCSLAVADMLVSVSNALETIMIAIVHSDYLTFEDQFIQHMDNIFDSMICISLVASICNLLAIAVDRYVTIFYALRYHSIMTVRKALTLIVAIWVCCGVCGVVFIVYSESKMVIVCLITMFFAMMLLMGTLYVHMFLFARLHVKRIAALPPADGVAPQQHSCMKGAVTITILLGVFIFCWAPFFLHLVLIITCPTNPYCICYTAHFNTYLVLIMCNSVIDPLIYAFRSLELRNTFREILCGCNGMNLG

[3] = molecular target: T3, Melanocortin receptor 4 (Homo sapiens, UniProt P32245); assay: Inhibitory activity against hMC4R transfected in HEK293 cells; assay type: cell-based; summary of the method: as §1
T3 sequence (P32245 whole entry): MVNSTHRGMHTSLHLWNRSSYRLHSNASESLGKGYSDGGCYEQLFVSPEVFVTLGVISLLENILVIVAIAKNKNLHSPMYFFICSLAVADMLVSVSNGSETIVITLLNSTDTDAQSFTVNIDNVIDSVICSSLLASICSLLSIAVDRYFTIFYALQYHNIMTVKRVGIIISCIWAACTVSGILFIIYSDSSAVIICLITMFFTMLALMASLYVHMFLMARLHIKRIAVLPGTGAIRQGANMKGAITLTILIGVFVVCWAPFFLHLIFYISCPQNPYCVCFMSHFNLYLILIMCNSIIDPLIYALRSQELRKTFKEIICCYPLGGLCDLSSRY

[4] = molecular target: T4, Melanocortin receptor 5 (Homo sapiens, UniProt P33032); assay: Inhibitory activity against hMC5R transfected in HEK293 cells; assay type: cell-based; summary of the method: as §1
T4 sequence (P33032 whole entry): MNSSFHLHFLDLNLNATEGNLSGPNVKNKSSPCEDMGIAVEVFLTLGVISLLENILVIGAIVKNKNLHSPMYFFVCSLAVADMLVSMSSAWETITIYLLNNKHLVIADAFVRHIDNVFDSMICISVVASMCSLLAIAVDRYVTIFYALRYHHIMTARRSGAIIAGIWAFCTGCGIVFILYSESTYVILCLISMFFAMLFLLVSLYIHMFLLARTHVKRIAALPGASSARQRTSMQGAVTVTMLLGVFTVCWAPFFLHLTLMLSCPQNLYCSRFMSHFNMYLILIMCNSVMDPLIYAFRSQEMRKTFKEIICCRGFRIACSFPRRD

[5] = molecular target: T1, Melanocyte-stimulating hormone receptor; assay: Activity against hMC1R transfected in HEK293 cells by intracellular cAMP accumulation; assay type: functional, cell-based
Summary of the method: (§2)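 HEK293 cells stably transfected with human receptor, grown to confluence in MEM with 10% FBS, seeded 48 h before assay. Cells preincubated 1 min at 37 °C in EBSS with IBMX (0.5 mM stock). Peptide added (10^-10 to 10^-5 M), 3 min at 37 °C. Stopped with ice-cold Tris/EDTA, boiled, cAMP measured by competitive binding kit. EC50 from nonlinear least-squares fit; mean of two experiments in triplicate.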

[6] = molecular target: T2, Melanocortin receptor 3; assay: Activity against hMC3R transfected in HEK293 cells by intracellular cAMP accumulation; assay type: functional, cell-based; summary of the method: as §2
[7] = molecular target: T3, Melanocortin receptor 4; assay: Activity against hMC4R transfected in HEK293 cells by intracellular cAMP accumulation; assay type: functional, cell-based; summary of the method: as §2
[8] = molecular target: T4, Melanocortin receptor 5; assay: Activity against hMC5R transfected in HEK293 cells by intracellular cAMP accumulation; assay type: functional, cell-based; summary of the method: as §2

CCCC[C@@H]1NC(=O)CC[C@@H](C(N)=O)NC(=O)[C@H](Cc2c[nH]c3ccccc23)NC(=O)[C@H](CCCN=C(N)N)NC(=O)[C@@H](Cc2ccc3ccccc3c2)NC(=O)[C@H](CCC(N)=O)NC1=O
IC50 [1]: 1000 nM | IC50 [2]: 1.4 nM | IC50 [3]: 65 nM | IC50 [4]: 1.4 nM | %max [5]: 0% | EC50 [5]: > 1000 nM | %max [6]: 0% | EC50 [6]: > 10000 nM | %max [7]: 50% | EC50 [7]: 130 nM | %max [8]: 0% | EC50 [8]: > 10000 nM
